Legend:
[1] = biological target: T1, Alpha-1A adrenergic receptor (Homo sapiens) (UniProt P35348); assay: Ability to activate cloned human alpha-1A receptor expressed in rat-1 fibroblasts via calcium mobilization through Gq coupled PLC pathway expressed as percent of phenylephrine (40 uM) response; type: functional
T1 sequence (whole entry): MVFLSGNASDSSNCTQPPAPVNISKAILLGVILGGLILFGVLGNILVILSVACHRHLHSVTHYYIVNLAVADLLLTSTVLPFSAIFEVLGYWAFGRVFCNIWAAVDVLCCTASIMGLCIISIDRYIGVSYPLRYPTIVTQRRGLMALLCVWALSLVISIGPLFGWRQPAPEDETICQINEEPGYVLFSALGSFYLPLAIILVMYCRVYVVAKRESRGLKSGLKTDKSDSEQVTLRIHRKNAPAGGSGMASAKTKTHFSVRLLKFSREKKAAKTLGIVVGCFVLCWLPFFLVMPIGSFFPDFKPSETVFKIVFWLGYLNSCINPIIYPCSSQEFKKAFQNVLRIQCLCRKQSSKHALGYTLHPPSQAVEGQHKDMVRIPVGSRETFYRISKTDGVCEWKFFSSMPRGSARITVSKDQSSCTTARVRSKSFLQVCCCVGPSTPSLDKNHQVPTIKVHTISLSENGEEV
Method in brief: (§1)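 Rat-1 fibroblasts stably expressing cloned human α1A (clone #137-12), α1B (clone #37-11) or α1D (clone #16-7) adrenoceptor were loaded with the Calcium Green calcium-sensitive dye. Gq/PLC-coupled calcium mobilization was read on a FLIPR. Eleven-point concentration–response curves, with a top concentration typically 5 μM, were normalized to the 40 μM phenylephrine response to give pEC50 and % efficacy. Values are the mean of ≥2 experiments.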

[2] = biological target: T2, Alpha-1B adrenergic receptor (Homo sapiens, UniProt P35368); assay: Activation of recombinant human adrenergic, alpha-1B receptor expressed in rat-1 fibroblasts determined via calcium mobilization through Gq coupled PLC pathway; type: functional; method in brief: as §1
T2 sequence (P35368 whole entry): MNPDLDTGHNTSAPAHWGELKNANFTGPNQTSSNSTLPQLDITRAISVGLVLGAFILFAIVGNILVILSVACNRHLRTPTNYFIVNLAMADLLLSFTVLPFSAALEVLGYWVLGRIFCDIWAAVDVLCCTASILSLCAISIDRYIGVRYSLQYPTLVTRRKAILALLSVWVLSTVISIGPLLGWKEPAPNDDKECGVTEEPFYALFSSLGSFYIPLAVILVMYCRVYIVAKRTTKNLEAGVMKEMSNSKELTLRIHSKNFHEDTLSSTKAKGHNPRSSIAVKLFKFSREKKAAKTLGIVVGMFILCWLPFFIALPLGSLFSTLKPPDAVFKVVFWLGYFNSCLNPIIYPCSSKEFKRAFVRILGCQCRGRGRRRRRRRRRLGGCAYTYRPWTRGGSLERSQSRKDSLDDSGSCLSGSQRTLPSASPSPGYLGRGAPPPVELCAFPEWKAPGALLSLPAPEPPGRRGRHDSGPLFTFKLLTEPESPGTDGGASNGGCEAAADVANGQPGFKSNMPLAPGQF

[3] = biological target: T3, Alpha-1D adrenergic receptor (Homo sapiens, UniProt P25100); assay: Activation of recombinant human adrenergic, alpha-1D receptor expressed in rat-1 fibroblasts assayed via calcium mobilization through Gq coupled PLC pathway; type: functional; method in brief: as §1
T3 sequence (P25100 whole entry): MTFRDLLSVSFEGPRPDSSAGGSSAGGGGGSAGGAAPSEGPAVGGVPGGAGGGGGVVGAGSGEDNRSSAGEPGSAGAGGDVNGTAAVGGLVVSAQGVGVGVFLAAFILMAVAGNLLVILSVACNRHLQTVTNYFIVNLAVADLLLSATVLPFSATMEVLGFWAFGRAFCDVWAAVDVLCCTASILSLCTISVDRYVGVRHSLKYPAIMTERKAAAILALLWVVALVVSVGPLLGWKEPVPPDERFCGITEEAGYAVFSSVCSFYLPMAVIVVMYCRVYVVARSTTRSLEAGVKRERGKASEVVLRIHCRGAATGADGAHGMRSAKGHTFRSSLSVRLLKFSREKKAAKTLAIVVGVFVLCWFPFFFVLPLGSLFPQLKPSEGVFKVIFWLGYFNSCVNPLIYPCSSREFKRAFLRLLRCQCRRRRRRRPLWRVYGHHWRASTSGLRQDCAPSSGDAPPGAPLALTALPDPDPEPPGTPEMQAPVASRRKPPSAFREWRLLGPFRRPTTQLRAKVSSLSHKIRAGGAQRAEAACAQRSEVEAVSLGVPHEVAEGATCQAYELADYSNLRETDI

[4] = biological target: T4, Alpha-1A adrenergic receptor (Homo sapiens, UniProt P35348); assay: Activation of recombinant human adrenergic,alpha-1A receptor expressed in rat-1 fibroblasts determined via calcium mobilization through Gq coupled PLC pathway; type: functional; method in brief: as §1
T4 sequence (P35348 whole entry): T1 sequence (whole entry)

[5] = biological target: T5, Alpha-1B adrenergic receptor (Homo sapiens) (UniProt P35368); assay: Activation of human alpha-1B receptor expressed in rat-1 fibroblasts by calcium mobilization of Gq coupled PLC as percent phenylephrine (40 uM) response; type: functional; method in brief: as §1
T5 sequence (whole entry): T2 sequence (P35368 whole entry)

[6] = biological target: T4, Alpha-1A adrenergic receptor; assay: Binding affinity of compound towards Alpha-1A adrenergic receptor using membranes prepared from Rat-1 fibroblasts expressing human Alpha-1A adrenergic receptor
Method in brief: (§2)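 Radioligand binding was run on membranes from Rat-1 fibroblasts expressing human α1A, α1B or α1D adrenoceptor. Affinity is reported as pIC50 (±SEM), the mean of at least two experiments.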

[7] = biological target: T6, Alpha-1D adrenergic receptor (Homo sapiens) (UniProt P25100); assay: Ability to activate human alpha-1D receptor expressed in rat-1 fibroblasts as calcium mobilization through Gq coupled PLC pathway relative to phenylephrine response; type: functional; method in brief: as §1
T6 sequence (whole entry): T3 sequence (P25100 whole entry)

[8] = biological target: T3, Alpha-1D adrenergic receptor; assay: Binding affinity of compound towards human Alpha-1D adrenergic receptor expressed in rat-1 fibroblast membranes; type: cell membranes; method in brief: as §2
[9] = biological target: T2, Alpha-1B adrenergic receptor; assay: Binding affinity of compound towards human Alpha-1B adrenergic receptor expressed in rat fibroblast membranes; type: cell membranes, Membrane; method in brief: as §2

Row | Max [1] [%] | EC50 [2] [µM] | EC50 [3] [µM] | EC50 [4] [µM] | Max [5] [%] | IC50 [6] [µM] | Max [7] [%] | IC50 [8] [µM] | IC50 [9] [µM] | Structure (SMILES)
1 | 107 | > 100 | > 100 | 0.0398 |  |  |  |  |  | Cn1nccc1-c1ccccc1OCC1=NCCN1
2 | 119 | 0.0794 | > 100 | 0.00501 | 39 |  |  |  |  | c1ccc(-c2cc[nH]n2)c(OCC2=NCCN2)c1
3 | 80 | > 100 | > 100 | 0.126 |  |  |  |  |  | Cc1cccc(-c2ccccc2OCC2=NCCN2)n1
4 |  | > 100 | > 100 | > 100 |  |  |  |  |  | c1ccc(-c2ccncc2)c(OCC2=NCCN2)c1
5 | 86 | > 100 | > 100 | 0.316 |  |  |  |  |  | CS(=O)(=O)Nc1ccc(F)c([C@@H](O)CN)c1 [NS-49]
6 | 90 | > 100 | > 100 | 1.26 |  |  |  |  |  | c1cnc(-c2ccccc2OCC2=NCCN2)nc1
7 | 97 | > 100 | > 100 | 0.0251 |  |  |  |  |  | Cc1ccc(-c2ccccc2OCC2=NCCN2)s1
8 | 109 | 0.0794 | 0.158 | 0.002 | 111 | 0.0501 | 38 | 0.257 | 1.29 | c1cncc(-c2ccccc2OCC2=NCCN2)c1
9 | 104 | 0.00501 | 0.00501 | 0.000501 | 111 |  | 126 |  |  | c1ccc(-c2ccoc2)c(OCC2=NCCN2)c1
10 | 122 | > 100 | > 100 | 0.1 |  |  |  |  |  | c1ccc(-c2ncc[nH]2)c(OCC2=NCCN2)c1
11 |  | > 100 | > 100 | 0.0126 |  | 0.115 |  | 1.12 | 2.04 | c1ccc(-c2ccccc2OCC2=NCCN2)nc1
12 | 75 | > 100 | > 100 | 0.158 |  |  |  |  |  | Cc1cc(-c2ccccc2OCC2=NCCN2)sn1
13 | 101 | > 100 | 0.794 | 0.00794 |  |  | 20 |  |  | c1ccc(-c2ccccc2NCC2=NCCN2)cc1
14 | 104 | > 100 | > 100 | 0.0251 |  |  |  |  |  | Cc1csc(-c2ccccc2OCC2=NCCN2)n1
15 |  | > 5.01 | > 5.01 | > 5.01 |  |  |  |  |  | CCN(CC)C(=O)c1ccccc1OCC1=NCCN1
16 | 97 | 0.631 | > 100 | 0.00251 | 46 |  |  |  |  | c1ccc(-c2cnccn2)c(OCC2=NCCN2)c1
17 | 104 | > 100 | > 100 | 0.0126 |  |  |  |  |  | Cc1cnsc1-c1ccccc1OCC1=NCCN1
18 | 99 | > 100 | > 100 | 0.00316 |  | 0.0347 |  | 0.417 | 0.776 | Cc1ccoc1-c1ccccc1OCC1=NCCN1
19 | 106 | 0.01 | > 100 | 0.00126 | 110 |  |  |  |  | c1coc(-c2ccccc2OCC2=NCCN2)c1
20 |  | > 100 | > 100 | > 100 |  | 1.29 |  | 1.41 | 2.45 | Cc1ccnc(-c2ccccc2OCC2=NCCN2)c1
21 |  | > 100 | > 100 | 0.00316 |  | 0.0275 |  | 0.324 | 0.741 | c1ccc(-c2ccccc2OCC2=NCCN2)cc1
22 | 101 | 0.00398 | 0.0158 | 0.001 | 112 |  | 93 |  |  | c1csc(-c2ccccc2OCC2=NCCN2)c1
23 | 98 | 0.0158 | 0.0126 | 0.000251 | 103 |  | 120 |  |  | c1ccc(-c2ccsc2)c(OCC2=NCCN2)c1
24 | 99 | 0.0126 | 0.0251 | 0.00501 | 56 |  | 82 |  |  | c1ccc(-c2ccns2)c(OCC2=NCCN2)c1
25 | 102 | 0.02 | 0.0316 | 0.00251 | 100 |  | 113 |  |  | c1ccc(-c2nccs2)c(OCC2=NCCN2)c1
26 | 99 | 0.001 | 0.00631 | 0.00126 | 104 | 0.0324 | 111 | 0.0537 | 0.269 | c1c[nH]c(-c2ccccc2OCC2=NCCN2)c1
27 |  | > 100 | > 100 | > 100 |  |  |  |  |  | c1ccc(-c2ccncn2)c(OCC2=NCCN2)c1

Source: ChEMBL document CHEMBL1135838, “alpha(1)-Adrenoceptor agonists: the identification of novel alpha(1A )subtype selective 2'-heteroaryl-2-(phenoxymethyl)imidazolines” (Bioorg Med Chem Lett, 2002)
